Assay results published in ChEMBL document CHEMBL1130379, “3-[2-(Pyrrolidin-1-yl)ethyl]indoles and 3-[3-(piperidin-1-yl)propyl]indoles: agonists for the h5-HT1D receptor with high selectivity over the h5-HT1B subtype” (J Med Chem, 1997).

Legend:
[1] = molecular target: T1, 5-hydroxytryptamine receptor 1D (Homo sapiens, UniProt P28221); assay: Measurement of agonist induced [35S]GTP-gamma-S, binding in CHO cells stably transfected with 5-hydroxytryptamine 1D receptor.; type: functional, cell-based
In short: (§1)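 Agonist-induced [35S]GTPγS binding was measured in CHO cells stably transfected with human 5-HT1D receptors. The output was EC50 together with intrinsic efficacy, expressed as percent of the maximal 5-HT response.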

[2] = molecular target: T1, 5-hydroxytryptamine receptor 1D; assay: Binding affinity by displacement to human cloned 5-hydroxytryptamine 1D receptor in CHO cells by [3H]5-HT displacement.; type: cell-based
In short: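 Cloned human 5-HT1D receptors were stably expressed in CHO cells. Compounds displaced [3H]-5-HT, used at the receptor's KD, and IC50 was read from the displacement. Values are the mean of two independent determinations, each run in triplicate.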

[3] = molecular target: 5-hydroxytryptamine receptor 1B (Homo sapiens, UniProt P28222); assay: Binding affinity to human cloned 5-hydroxytryptamine 1B receptor in CHO cells by [3H]5-HT binding displacement.; type: cell-based
[4] = molecular target: Serotonin 1 receptors; 5-HT1B & 5-HT1D (Homo sapiens) (UniProt P28222+P28221); assay: Binding selectivity for 5-HT 1D/1B receptors; type: protein assay
[5] = Percent efficacy relative to 5-HT; type: functional; in short: as §1
[6] = efficacy relative to 5-HT; type: functional
In short: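 Agonist-induced [35S]GTPγS binding in CHO cells stably transfected with human 5-HT1D receptors. Intrinsic efficacy is expressed as percent of the maximal 5-HT response.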

T1 sequence (P28221 whole entry): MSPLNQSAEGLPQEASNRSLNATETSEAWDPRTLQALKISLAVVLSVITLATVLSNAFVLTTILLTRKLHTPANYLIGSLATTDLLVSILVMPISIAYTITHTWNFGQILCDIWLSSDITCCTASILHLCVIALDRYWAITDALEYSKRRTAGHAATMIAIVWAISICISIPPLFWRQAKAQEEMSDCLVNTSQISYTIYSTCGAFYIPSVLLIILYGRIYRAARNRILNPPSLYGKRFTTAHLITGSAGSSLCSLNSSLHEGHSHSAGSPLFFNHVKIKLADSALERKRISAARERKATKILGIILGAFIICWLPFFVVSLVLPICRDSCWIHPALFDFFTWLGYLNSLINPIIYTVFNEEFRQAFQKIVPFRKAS
5-hydroxytryptamine receptor 1B, sequence (P28222 whole entry): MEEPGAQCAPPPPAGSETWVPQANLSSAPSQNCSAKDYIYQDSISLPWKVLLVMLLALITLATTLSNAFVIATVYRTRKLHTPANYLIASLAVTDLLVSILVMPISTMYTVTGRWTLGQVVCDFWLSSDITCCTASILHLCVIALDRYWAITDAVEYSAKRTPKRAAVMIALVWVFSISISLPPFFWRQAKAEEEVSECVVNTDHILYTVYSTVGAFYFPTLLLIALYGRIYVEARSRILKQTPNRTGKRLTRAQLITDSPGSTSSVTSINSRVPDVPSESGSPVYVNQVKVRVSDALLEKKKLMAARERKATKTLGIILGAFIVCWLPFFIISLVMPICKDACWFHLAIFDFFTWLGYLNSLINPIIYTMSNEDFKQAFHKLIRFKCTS

Row | Structure (SMILES) | EC50 [1] | IC50 [2] | IC50 [3] | Selectivity ratio [4] | Efficacy [5] | Efficacy [6]
1 | c1ccc(CO[C@@H]2CCN(CCc3c[nH]c4ccc(-n5cnnc5)cc34)C2)cc1 (stereo in doubt; 4b) [listing 1 of 2 here] | 15 nM | 6.3 nM | 146 nM | – | – | –
2 | c1ccc(CO[C@@H]2CCN(CCc3c[nH]c4ccc(-n5cnnc5)cc34)C2)cc1 (stereo in doubt; 4c) [listing 1 of 2 here] | – | – | – | 12 | 84% | –
3 | c1ccc(CNC[C@@H]2CCN(CCc3c[nH]c4ccc(-n5cnnc5)cc34)C2)cc1 | 0.93 nM | 0.5 nM | 47 nM | 94 | 100% | –
4 | CN(C)CCc1c[nH]c2ccc(Cn3cncn3)cc12 | – | – | – | – | 90% | –
5 | OC[C@H](NC1CCN(CCCc2c[nH]c3ccc(-n4cnnc4)cc23)CC1)c1ccc(F)cc1 | 1.1 nM | 0.9 nM | 185 nM | 206 | 104% | –
6 | c1cc2[nH]cc(CCN3CCCC3)c2cc1-n1cnnc1 | 2.6 nM | 3.4 nM | 30.2 nM | 9 | 120% | –
7 | CN(Cc1ccccc1)[C@@H]1CCN(CCc2c[nH]c3ccc(-n4cnnc4)cc23)C1 | – | 38 nM | 210 nM | 5.5 | – | –
8 | c1ccc(CO[C@@H]2CCN(CCc3c[nH]c4ccc(-n5cnnc5)cc34)C2)cc1 (stereo in doubt; 4b) [listing 2 of 2 here] | – | – | – | 23 | 81% | –
9 | c1cc2[nH]cc(CCN3CCCCC3)c2cc1-n1cnnc1 | – | 200 nM | 568 nM | 3 | – | –
10 | c1ccc(CNCC2CCN(CCc3c[nH]c4ccc(-n5cnnc5)cc34)C2)cc1 (single isomer, unassigned) | 4.1 nM | 1.6 nM | 50 nM | 31 | 102% | –
11 | CN(C)CCc1c[nH]c2ccc(-n3cnnc3)cc12 | 0.45 nM | 0.3 nM | 1.4 nM | 4.7 | 117% | –
12 | c1ccc(COC[C@@H]2CCN(CCc3c[nH]c4ccc(-n5cnnc5)cc34)C2)cc1 | 2.1 nM | 2.3 nM | 88 nM | 38 | 68% | –
13 | CN(Cc1ccccc1)C1CCN(CCCc2c[nH]c3ccc(-n4cnnc4)cc23)CC1 | 1.6 nM | 2.2 nM | 145 nM | 66 | 94% | –
14 | C[C@@H](NC1CCN(CCCc2c[nH]c3ccc(-n4cnnc4)cc23)CC1)c1ccccc1 | 1.5 nM | 0.35 nM | 35 nM | 100 | 96% | –
15 | O=C(c1ccc(F)cc1)C1CCN(CCn2c(=O)[nH]c3ccccc3c2=O)CC1 [KETANSERIN] | – | 260 nM | 6500 nM | 25 | – | –
16 | OC[C@H](NC1CCN(CCCc2c[nH]c3ccc(-n4cnnc4)cc23)CC1)c1ccccc1 | 1.8 nM | 1.3 nM | 114 nM | 88 | 95% | –
17 | CN(Cc1ccccc1)C[C@@H]1CCN(CCc2c[nH]c3ccc(-n4cnnc4)cc23)C1 | 1.6 nM | 0.7 nM | 33 nM | 47 | 102% | –
18 | c1cc2[nH]cc(CCCN3CCCCC3)c2cc1-n1cnnc1 | – | 24 nM | 15 nM | 0.6 | – | –
19 | c1ccc(CNC2CCN(CCCc3c[nH]c4ccc(-n5cnnc5)cc34)CC2)cc1 | 8 nM | 4.8 nM | 125 nM | 26 | 76% | –
20 | CN(Cc1ccccc1)CC1CCN(CCCc2c[nH]c3ccc(-n4cnnc4)cc23)CC1 | 0.9 nM | 0.95 nM | 28 nM | 29 | 93% | –
21 | CNS(=O)(=O)Cc1ccc2[nH]cc(CCN(C)C)c2c1 | – | – | – | – | – | 100%
22 | c1ccc(CO[C@@H]2CCN(CCc3c[nH]c4ccc(-n5cnnc5)cc34)C2)cc1 (stereo in doubt; 4c) [listing 2 of 2 here] | 33 nM | 23 nM | 280 nM | – | – | –
